Assay type in all cases: functional, cell-based
Test [1] deals with AGS. In words: Cytotoxicity against human AGS cells upto 30 uM by MTS colorimetric assay. An outline of the steps:
(§1)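 Cells grown in DMEM with 10% fetal calf serum, seeded and cultured 24 h, then exposed to test compounds for 72 h. Viability read by MTS colorimetric assay.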
A general note: Formazan colour is commonly taken as a measure of viable cells.

The subject of test [2] is HepG2. Nature of the test: Cytotoxicity against human HepG2 cells upto 30 by MTS colorimetric assay. In outline: as §1
In test [3] the test system is HA59T. In words: Cytotoxicity against human HA59T cells upto 30 by MTS colorimetric assay. An outline of the steps: as §1
Test [4] has as its system DLD-1. Nature of the test: Cytotoxicity against human DLD1 cells upto 30 by MTS colorimetric assay. In outline:
as §1

The test system of test [5] is DLD-1. In words: Cytotoxicity against human DLD1 cells by MTS colorimetric assay. An outline of the steps: (§2)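 Cells grown in DMEM with 10% fetal calf serum and seeded 24 h before treatment. Viability read by MTS colorimetric assay after 72 h compound exposure. IC50 taken as mean concentration giving 50% growth inhibition from replicate values.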
Test [6] deals with AGS. Nature of the test: Cytotoxicity against human AGS cells by MTS colorimetric assay. In outline:
as §2

Test [7] relates to HepG2. Nature of the test: Cytotoxicity against human HepG2 cells by MTS colorimetric assay. An outline of the steps: as §2
Test [8] can be described thus: (§3) Cytotoxicity against human HA59T cells by MTS colorimetric assay. In outline: as §2
Test [9] relates to HA59T. The description is as §3. An outline of the steps:
as §2

Our source for the Activity and IC50 values is ChEMBL document CHEMBL1155617, “Cytotoxic constituents of Polyalthia longifolia var. pendula” (J Nat Prod, 2000).

A word on the IC50: it is the concentration needed to halve the response being measured. Lower therefore signals higher potency.

Structures are written as SMILES. Active and inactive are the calls of the source. The calls are words filed in the database; no cut-off is given here. Where only a bound is given, the exact number is not on record here.

As to `COc1cc2c(cc1O)C[C@@H]1NCCc3cc(O)c(OC)c-2c31`, the result in test [1], in [2], in [3] and in test [4] was inactive.

Regarding `COc1ccc2c(c1O)-c1nccc(C)c1C2=O`, the half-inhibitory concentration (IC50) in [5] is over 30 µM; in [6] it was over 30 µM; in test [7] it was over 30 µM; in [8], 21.7 µM.

Take `c1ccc2c(c1)C[C@H]1NCCc3cc4c(c-2c31)OCO4` [ANONAINE]: the concentration for half-maximal inhibition (IC50) turned out to be 28.9 µM in test [5], 8.6 µM in test [6], 20.8 µM in test [7] and 16.4 µM in test [8].

Turning to `COc1cc2c(cc1O)[C@@H]1Cc3ccc(O)c(OC)c3CN1CC2`, the outcome in test [1], in test [2], in test [3] and in test [4] was inactive.

For the compound `C[C@@H]1CC[C@@]2(O)[C@H](CC[C@H](O)C2(C)C)[C@@]1(C)CCC1=CC(=O)O[C@@H]1O`, the outcome in [5], in test [6], in test [7] and in [9] was inactive.

With `CC1=CCC[C@@H]2[C@@](C)(CCC3=CC(=O)O[C@@H]3O)[C@H](C)CC[C@@]12C`, the concentration for half-maximal inhibition (IC50) in test [5] is over 30 µM; in [6], 26.9 µM; in test [7], over 30 µM; in test [8] it was 23.6 µM.
